# Hits are enriched below; roughly 3.9% of the tested compounds scored in any of these assays.
# TAAR1 antagonist – human TAAR1 antagonists, primary screen, Fluo-8 calcium fluorescence, CHO RD-HGA16 cells. antagonist. Trace amine-associated receptor 1 (Homo sapiens), Q96RJ0. inhibition, % at 3 µM. actives 1.5% (n = 360,000). AID 624466, 2012;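 active = inhibition above a per-plate cutoff, the mean inhibition of test compounds on that plate plus 3 SD, cut at about 49% in these data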;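 also: 0% = DMSO plus EC80 beta-PEA response and 100% = DMSO alone without agonist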
#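 Test system – hTAAR1-expressing CHO RD-HGA16 cells, Gα16-coupled · Reagent – β-PEA at EC80 concentration, post-compound challenge · Compound dosing – 3 µM, single point · Timing – 140 s kinetic read after compound, 140 s after agonist · Detection – Fluo-8 intracellular calcium dye fluorescence, real-time kinetic reads · Control set – DMSO and EC80 PEA controls · Repeats – n of 1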
# TMEM16A act – TMEM16A chloride channel activators or potentiators, primary screen, cell-based, HTS | HEK293 TMEM16A/YFP-H148Q/I152L, iodide quench fluorescence; hits give low values | actives 0.3% (n = 340,000) | B-score at 10 µM;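 active = fluorescence-ratio B-score plate-corrected deviation score at least 3 library SD below zero, with starting fluorescence score within 5 deviations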;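 also: channel opened by trigger with iodide after compound preincubation; score built on the fluorescence ratio of max minus min over baseline; more negative score means more quench and so TMEM16A activation or potentiation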
# Target sequence (Q8BHY3 whole entry, looked up): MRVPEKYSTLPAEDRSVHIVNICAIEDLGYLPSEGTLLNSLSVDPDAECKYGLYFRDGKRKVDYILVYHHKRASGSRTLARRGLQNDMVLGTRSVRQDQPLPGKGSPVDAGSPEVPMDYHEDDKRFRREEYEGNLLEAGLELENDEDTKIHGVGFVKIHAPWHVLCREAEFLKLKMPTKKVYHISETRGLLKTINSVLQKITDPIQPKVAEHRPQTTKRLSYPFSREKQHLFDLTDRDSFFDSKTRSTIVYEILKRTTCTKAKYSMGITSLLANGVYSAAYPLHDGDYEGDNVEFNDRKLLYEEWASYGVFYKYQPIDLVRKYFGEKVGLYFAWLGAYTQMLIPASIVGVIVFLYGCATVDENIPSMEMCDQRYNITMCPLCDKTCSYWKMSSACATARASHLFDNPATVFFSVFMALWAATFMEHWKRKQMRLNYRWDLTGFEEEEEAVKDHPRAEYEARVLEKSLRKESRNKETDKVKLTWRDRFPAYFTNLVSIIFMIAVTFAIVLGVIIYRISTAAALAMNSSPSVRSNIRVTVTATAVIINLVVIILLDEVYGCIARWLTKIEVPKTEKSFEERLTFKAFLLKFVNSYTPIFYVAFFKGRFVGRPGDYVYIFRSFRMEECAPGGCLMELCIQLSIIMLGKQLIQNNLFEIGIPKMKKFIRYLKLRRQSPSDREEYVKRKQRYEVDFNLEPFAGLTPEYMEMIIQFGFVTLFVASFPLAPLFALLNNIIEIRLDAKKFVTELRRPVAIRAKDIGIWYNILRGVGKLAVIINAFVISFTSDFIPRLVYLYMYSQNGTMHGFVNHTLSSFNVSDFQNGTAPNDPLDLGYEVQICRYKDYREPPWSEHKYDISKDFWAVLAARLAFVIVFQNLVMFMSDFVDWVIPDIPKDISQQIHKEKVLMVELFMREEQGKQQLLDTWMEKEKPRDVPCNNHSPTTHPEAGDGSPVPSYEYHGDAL
# TMEM16A inh – TMEM16A chloride channel inhibitors, primary screen, cell-based, HTS. HEK293 TMEM16A/YFP iodide influx fluorescence, ionomycin. normalized B-score (activity score, 25-100; higher = stronger inhibition) at 10 µM. AID 588511, 2011. actives 1.2% (n = 310,000);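 active = ratio plate-corrected score three or more library SD toward inhibition, starting fluorescence score within five deviations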;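 also: score derived from kinetic fluorescence span divided by baseline fluorescence per well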
# CRFBP-R2 agonist – agonists of CRF-BP/CRF-R2 complex, primary screen, cell-based, HEK293, calcium dye fluorescence, uHTS; actives 0.46% (n = 350,000); calcium dye fluorescence (FLIPR); percent of saturating CRF peptide response; activation, % at 13.2 µM; CRF-binding protein / CRF receptor 2 complex (human); AID 588473, 2011;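 active = activation of at least 50%, plus an integration ratio under a set limit after plate pattern correction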;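 also: plate controls were neutral control wells without compound for no effect and CRF at EC100 for full effect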
# TAAR1 agonist – human TAAR1 agonists, primary screen, Fluo-8 calcium fluorescence, CHO RD-HGA16 cells | actives 0.99% (n = 360,000) | vehicle wells 0%, saturating PEA agonist 100% | activation, % at 3 µM | AID 624467, 2012;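 active = activation above the mean activation of all test compounds in the run plus 3 SD, cut at about 38% in these data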
#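 Assay system: CHO-derived RD-HGA16 cells with stable Gα16 and human TAAR1; timing: 17-24 h seeding, 75 min 37 °C dye, 30 min RT; read-out: % activation from peak over basal fluorescence ratio, DMSO-to-PEA scaled; measured by: kinetic Fluo-8 calcium fluorescence; benchmarks: low control DMSO, high control PEA (EC100); doses: 3 µM single concentration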
# CRFBP-R2 block – antagonists of CRF-BP/CRF-R2 complex, primary screen, cell-based, HEK293, calcium dye fluorescence, uHTS. CRF-induced calcium fluorescence. inhibition, % at 11.8 µM. actives 0.59% (n = 350,000). AID 588475, 2011;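 active = inhibition of the ligand-induced calcium signal above about 50% at the single tested concentration, limit read from the data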
# TAAR1 nonsel count – nonselective antagonists in TAAR1 counter-screen cells, counter-screen for hTAAR1 antagonist project, cell-based, fluorescence, calcium. shares compounds with TAAR1 antagonist. counterscreen cell line, antagonist mode. inhibition, % at 3 µM. actives 77% (n = 2,400); in the data active = inhibition above about 22%;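 also: CHO-Ga16 host cells stimulated with ATP at an EC80 level; 0% = agonist EC80 plus vehicle and 100% = vehicle without agonist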
# TAAR1 ant conf – human TAAR1 antagonists, retest of hits, confirmation, cell-based, fluorescence | shares compounds with TAAR1 antagonist | TAAR1-expressing cells, fluorescence antagonist read-out | actives 40% (n = 2,400) | AID 651785, 2012 | inhibition, % at 3 µM; in the data active = inhibition above about 49%;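 also: CHO-Ga16 host cells challenged with agonist PEA near its EC80; 0% = agonist at EC80 plus vehicle and 100% = vehicle with no agonist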
# Ga16 ag counter – calcium activation in Ga16-expressing cells, counter-screen for TAAR1 antagonist project, cell-based, fluorescence; shares compounds with TAAR1 antagonist; actives 18% (n = 2,400); activation, % at 3 µM; AID 651953, 2012; agonist counterscreen; in the data active = activation above about 12%;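 also: 0% = vehicle wells and 100% = saturating stimulus response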
# TAAR1 ag count – TAAR1 activation by candidate antagonists – cell-based, fluorescence, counter-screen for TAAR1 antagonist project; AID 651955, 2012; hTAAR1 cell line, agonist mode; shares compounds with TAAR1 antagonist; actives 2% (n = 2,400); activation, % at 3 µM; in the data active = activation above about 37%;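 also: CHO cells stably expressing TAAR1 with calcium dye readout; 0% = DMSO vehicle and 100% = full agonist response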
# * marks the source's active call; other numbers are inactive results; i = inactive; . = no result shown.
SMILES,TAAR1 antagonist,TMEM16A act,TMEM16A inh,CRFBP-R2 agonist,TAAR1 agonist,CRFBP-R2 block,TAAR1 nonsel count,TAAR1 ant conf,Ga16 ag counter,TAAR1 ag count
O=C1CC(N(O)C2CC(=O)N(Cc3ccccc3)C2=O)C(=O)N1Cc1ccccc1 (stereo unspecified),68*,i,i,0,17,-3,33*,54*,10,12
CC(=O)c1ccc(NC(=O)N2CCCC(C(=O)c3ccc4c(c3)OCO4)C2)cc1 (stereo unspecified),49*,i,i,0,10,-1,22*,35,11,11
O=C(C[C@H]1C/C=C\CC[C@H](Cc2ccc(F)cc2)C(=O)O[C@@H](c2ccccc2)CNC1=O)N[C@@H](CO)Cc1ccccc1,59*,i,.,19,33,-11,35*,49*,10,12
O=C(Cc1ccccc1F)Nc1nc(-c2ccc(F)c(F)c2)cs1,68*,i,i,-1,11,-4,24*,50*,11,14
C#CCOCCOCCOCCNc1nc(N2CCOCC2)nc(N2CCN(C(=O)[C@H](C)n3cc(CCC(=O)O)nn3)CC2)n1,107*,i,.,-4,12,12,6,2,4,6
O=C(O)c1cnc2[nH]c3ccccc3n2c1=O,1,i,i,1,1,-3,.,.,.,.
O=C(O)CN1C(=O)/C(=C\C(Br)=C\c2ccccc2)SC1=S,3,i,i,1,1,4,.,.,.,.
COc1cccc(CN2CCN(C(=O)c3cc(-c4ccncc4)nc4ccc(C)cc34)CC2)c1,77*,i,i,-1,14,-21,24*,46,9,10
O=C(NCc1ccccn1)c1ccc(Cl)c(NC2=NC3CS(=O)(=O)CC3S2)c1 (stereo unspecified),-22,i,i,1,9,-2,.,.,.,.
COc1cccc(/C=C(/C(=O)OCC(N)=O)c2ccccc2)c1,105*,i,i,-1,10,0,1,-2,2,5
CCN(CC)S(=O)(=O)c1ccc(NC(=O)C2CCCN(C(=O)c3ccc(Cl)cc3)C2)cc1 (stereo unspecified),-6,i,i,-1,16,-12,.,.,.,.
COc1ccc(-c2ccc3c(n2)CCCN3S(=O)(=O)c2ccccc2)cc1,78*,.,.,.,7,.,38*,52*,10,8
CCOc1ccc(/C=C2\SC(=S)N(NS(=O)(=O)c3ccccc3)C2=O)cc1OC,75*,i,i,-1,5,31,23*,53*,4,2
COc1ccc(CSc2ccc(-c3nc4ccccn4c3NCc3ccccc3)cc2OC)cc1,71*,i,i,2,18,2,30*,48,4,9
Nc1ccccc1C(=O)NNC1=C(C(=O)C(F)(F)F)CCC1,-9,i,i,7,0,17,.,.,.,.
CCCCn1c(=O)n(CC(=O)NCc2ccc(C)cc2)c(=O)c2c1nc(CO)n2CCC,50*,i,i,2,11,-33,22*,39,6,4
O=C(NNS(=O)(=O)c1ccccc1[N+](=O)[O-])c1cc2ccccc2cc1O,2,i,i,1,-3,9,.,.,.,.
CCc1ccccc1N(CC(=O)NC1CCCCC1)C(=O)CNC(=O)c1ccco1,1,i,i,-2,8,-4,.,.,.,.
COc1ccc(/C=C/C2=Nc3ccccc3NC(C)(C)C2)cc1OC,-14,i,i,1,9,-14,.,.,.,.
Cc1ccc(-c2cc(C(F)(F)F)n3ncc(C(=O)O)c3n2)cc1,-5,i,.,0,1,7,.,.,.,.
Cc1cccc(OCC(O)Cn2c(N3CCCCC3)nc3c2c(=O)n(C)c(=O)n3C)c1 (stereo unspecified),64*,i,i,-6,12,7,30*,42,8,10
COc1ccc(Cl)cc1N(CC(=O)NCCSc1ccccn1)S(=O)(=O)c1ccccc1,58*,i,i,0,11,-1,16,32,5,6
COc1ccc(S(=O)(=O)N2CCCC(C(=O)NC3CC3)C2)cc1OC (stereo unspecified),0,i,i,-1,0,10,.,.,.,.
COC(=O)C(C)Sc1nnc(-c2ccncc2)o1 (stereo unspecified),20,i,i,1,0,-2,.,.,.,.
O=C(CC1C(=O)NCCN1CC1CCCCC1)NCc1ccc(F)cc1 (stereo unspecified),5,i,i,0,0,-3,.,.,.,.
COc1ccc(C2CC(C(F)(F)F)n3nc(C(=O)O)c(Cl)c3N2)cc1OC (stereo unspecified),3,i,i,3,3,3,.,.,.,.
CCOc1ccc2[nH]c(=O)c(CN(Cc3nnnn3Cc3ccco3)C3CCCCC3)cc2c1,54*,i,i,9,26,19,28*,58*,8,14
CCc1nn(C(C)C(=O)NCc2cccc(OC)c2)c(=O)c2cc3occc3n12 (stereo unspecified),-7,i,i,-3,-1,5,.,.,.,.
CC(C)(C)OC(=O)NCc1ccc(CNC(=O)c2nc[nH]c2C(=O)NCc2ccccc2)cc1,57*,i,.,-1,18,1,35*,44,7,4
COc1ccccc1C(=O)Nc1nnc(SCC(=O)NC2CCCC2)s1,.,i,i,0,.,-14,.,.,.,.

# Screens deposited in PubChem by several laboratories.
